{"source": "ChEMBL document CHEMBL1122292", "about": "“Aza analogues of lucanthone: synthesis and antitumor and bactericidal properties” (J Med Chem, 1983)", "type_in_all_cases": "functional, organism-based", "key": {"Staphylococcus aureus [1]": {"test_system": "Staphylococcus aureus", "assay": "In vitro antibiotic activity against Staphylococcus aureus ATCC 6358P at 7.2E-8 mol dose; +/- symbol indicates slightly positive result.", "outline": "(§1)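 Compounds were dissolved in ethyl alcohol at 3–5 × 10⁻⁶ mol/mL. Aliquots of 5, 10 or 20 μL were applied to 6-mm filter disks and dried under a light nitrogen stream. The disks were laid on an agar overlay inoculated with the test organism and incubated at 37 °C for 24 h. Inhibition-zone diameters were then measured.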"}, "Candida albicans [2]": {"test_system": "Candida albicans", "assay": "In vitro antibiotic activity against Candida albicans at 7.2E-8 mol dose; - symbol indicates negative result.", "outline": "as §1"}, "Escherichia coli": {"test_system": "Escherichia coli", "assay": "In vitro antibiotic activity against Escherichia coli ATCC 10536 at 7.2E-8 mol dose; ++ symbol indicates slight constraint, transient positive result.", "outline": "as §1"}, "Candida albicans [3]": {"test_system": "Candida albicans", "assay": "In vitro antibiotic activity against Candida albicans at 3.6E-8 mol dose; - symbol indicates negative result.", "outline": "as §1"}, "Bacillus subtilis": {"test_system": "Bacillus subtilis", "assay": "In vitro antibiotic activity against Bacillus subtilis ATCC 6633 at 1.8E-8 mol dose; - symbol indicates negative result.", "outline": "as §1"}, "Staphylococcus aureus [4]": {"test_system": "Staphylococcus aureus", "assay": "In vitro antibiotic activity against Staphylococcus aureus ATCC 6358P at 3.6E-8 mol dose; +/- symbol indicates slightly positive result.", "outline": "as §1"}, "Staphylococcus aureus [5]": {"test_system": "Staphylococcus aureus", "assay": "In vitro antibiotic activity against Staphylococcus aureus ATCC 6358P at 1.8E-8 mol dose; +/- symbol indicates slightly positive result.", "outline": "as §1"}, "Candida albicans [6]": {"test_system": "Candida albicans", "assay": "In vitro antibiotic activity against Candida albicans at 1.8E-8 mol dose; - symbol indicates negative result.", "outline": "as §1"}}}
{"smiles": "CCN(CC)CCCNc1nc(C)cc2nc3ccccc3c(O)c12", "values": [{"measurement": "Antibiotic activity", "setting": "Staphylococcus aureus [1]", "value": "+/-"}, {"measurement": "Antibiotic activity", "setting": "Candida albicans [2]", "value": "Negative result"}, {"measurement": "Antibiotic activity", "setting": "Escherichia coli", "value": "slight constraint, transient positive result"}, {"measurement": "Antibiotic activity", "setting": "Candida albicans [3]", "value": "Negative result"}, {"measurement": "Antibiotic activity", "setting": "Bacillus subtilis", "value": "Negative result"}, {"measurement": "Antibiotic activity", "setting": "Staphylococcus aureus [4]", "value": "+/-"}, {"measurement": "Antibiotic activity", "setting": "Staphylococcus aureus [5]", "value": "+/-"}, {"measurement": "Antibiotic activity", "setting": "Candida albicans [6]", "value": "Negative result"}]}
